{"source": "ChEMBL document CHEMBL4699436", "about": "“Scaffold diversity for enhanced activity of glycosylated inhibitors of fungal adhesion” (RSC Med Chem, 2020)", "key": {"[1]": {"system": "Candida albicans", "experiment": "Anti-adherence activity against Candida albicans serotype B assessed as reduction in yeast adhesion to human BECs at 13.8 mM preincubated for 90 mins with BECs followed by twice washout with PBS followed by yeast cells addition by crystal violet staning based microscopic method relative to control", "assay_type": "functional", "conditions": "1.5 h", "in_short": "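Reverse exclusion format. Buccal epithelial cells were pre-treated with compound at 13.8 mM before exposure to the yeast (C. albicans MEN, stationary phase, in PBS). Adherence was measured by membrane filtration, crystal violet staining, and microscopic counting of yeast on 200 BECs. Three independent occasions; mean ± SEM.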"}, "[2]": {"system": "Candida albicans", "experiment": "Anti-adherence activity against Candida albicans serotype B assessed as displacement of adhered yeast cells on BECs at 13.8 mM incubated for 90 mins after preincubation of yeast cells with BECs by crystal violet staning based microscopic method relative to PBS control after second filtration", "assay_type": "functional, organism-based", "in_short": "(§1)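 C. albicans MEN (serotype B, corneal clinical isolate) was grown overnight to stationary phase in YEPD at 30 °C and 200 rpm, washed, and resuspended in PBS at 1 × 10^8 cells per mL. Buccal epithelial cells were scraped from healthy volunteers, washed, and held at 5 × 10^5 per mL. Yeast and BECs (50:1) were co-incubated first. The BECs with adherent yeast were collected on a 30 μm polycarbonate membrane, then re-incubated with compound for 90 min. Yeast on 200 BECs were counted after crystal violet staining. Control 1 was PBS. Control 2 was the PBS-treated count after the second filtration, to account for physical detachment. Three independent occasions; mean ± SEM.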"}, "[3]": {"system": "Candida albicans", "experiment": "Anti-adherence activity against Candida albicans serotype B assessed as displacement of adhered yeast cells on BECs at 13.8 mM incubated for 90 mins after preincubation of yeast cells with BECs by crystal violet staning based microscopic method relative to PBS control", "assay_type": "functional, organism-based", "in_short": "as §1"}, "[4]": {"system": "Candida albicans", "experiment": "(§2) Anti-adherence activity against Candida albicans serotype B assessed as reduction in fungal adhesion to human BECs at 13.8 mM preincubated with yeast cells for 90 mins followed by twice washout with PBS followed by BECs addition by crystal violet staning based microscopic method relative to control", "assay_type": "functional", "conditions": "1.5 h", "in_short": "(§3)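 Pre-treatment (exclusion) format. Stationary-phase C. albicans MEN in PBS were incubated with compound for 90 min, washed twice with PBS, and resuspended in 1 mL PBS. They were then mixed 50:1 with volunteer BECs for 90 min at 30 °C and 200 rpm. After 30 μm membrane filtration and crystal violet staining, yeast attached to 200 BECs were counted. PBS control. Three independent occasions; mean ± SEM.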"}, "[5]": {"system": "Candida albicans", "experiment": "Anti-adherence activity against Candida albicans serotype B assessed as fungal adhesion to human BECs at 13.8 mM co- incubated for 90 mins with yeast cells and BECs by crystal violet staning based microscopic method relative to control", "assay_type": "functional", "conditions": "1.5 h", "in_short": "(§4)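 Yeast (C. albicans MEN, stationary phase, washed, 1 × 10^8 per mL in PBS) were co-incubated with volunteer BECs at 50:1, with compound present, in 2 mL at 30 °C and 200 rpm for 90 min. Unattached yeast were removed on a 30 μm membrane with two PBS washes. Cells were heat-fixed and stained with crystal violet, and adherent yeast on 200 BECs were counted microscopically. PBS control. Three independent occasions; mean ± SEM.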"}, "[6]": {"experiment": "Toxicity against Candid albicans serotype B assessed as reduction in fungal growth at 0.0133 to 3.4 mM", "conditions": "candida albicans, 3400 µM; dose 0.0133-3.4 mM"}, "[7]": {"system": "Candida albicans", "experiment": "as §2, with “0.138 to 1.38” for “13.8”", "assay_type": "functional", "conditions": "dose mM 0.138-1.38, 1.5 h", "in_short": "as §3"}, "[8]": {"system": "Candida albicans", "experiment": "Anti-adherence activity against Candida albicans serotype B assessed as displacement of adhered yeast cells on human BECs at 138 uM incubated for 90 mins after preincubation of yeast cells with BECs by crystal violet staning based microscopic method relative to PBS control", "assay_type": "functional, organism-based", "in_short": "as §1"}, "[9]": {"system": "Candida albicans", "experiment": "Anti-adherence activity against Candida albicans serotype B assessed as displacement of adhered yeast cells on BECs at 138 uM incubated for 90 mins after preincubation of yeast cells with BECs by crystal violet staning based microscopic method relative to PBS control after second filtration", "assay_type": "functional, organism-based", "in_short": "as §1"}, "[10]": {"system": "Candida albicans", "experiment": "Anti-adherence activity against Candida albicans serotype B assessed as fungal adhesion to human BECs at 1.38 mM co-incubated for 90 mins with yeast cells and BECs by crystal violet staning based microscopic method relative to control", "assay_type": "functional", "conditions": "1.5 h", "in_short": "as §4"}, "[11]": {"system": "Candida albicans", "experiment": "Anti-adherence activity against Candida albicans serotype B assessed as fungal adhesion to human BECs at 138 uM co-incubated for 90 mins with yeast cells and BECs by crystal violet staning based microscopic method relative to control", "assay_type": "functional", "conditions": "1.5 h", "in_short": "as §4"}}}
{"smiles": "O=c1c(NCc2cn(CCO[C@@H]3O[C@H](CO)[C@H](O)[C@H](O)[C@H]3O)nn2)c(NCc2cn(CCO[C@@H]3O[C@H](CO)[C@H](O)[C@H](O)[C@H]3O)nn2)c1=O", "values": [{"measurement": "inhibition at 13800 µM", "setting": "[1]", "result": 19, "unit": "%"}, {"measurement": "inhibition", "setting": "[2]", "result": 21, "unit": "%"}, {"measurement": "inhibition", "setting": "[3]", "result": 35, "unit": "%"}, {"measurement": "inhibition at 13800 µM", "setting": "[4]", "result": 33, "unit": "%"}, {"measurement": "Fungal adhesion relative to control", "setting": "[5]", "result": 69, "unit": "%"}, {"measurement": "Activity", "setting": "[6]", "result": "Non-Toxic"}]}
{"smiles": "O=c1c(NCc2cn([C@@H]3O[C@H](CO)[C@H](O[C@@H]4O[C@H](CO)[C@H](O)[C@H](O)[C@H]4O)[C@H](O)[C@H]3O)nn2)c(NCc2cn([C@@H]3O[C@H](CO)[C@H](O[C@@H]4O[C@H](CO)[C@H](O)[C@H](O)[C@H]4O)[C@H](O)[C@H]3O)nn2)c1=O", "values": [{"measurement": "inhibition at 13800 µM", "setting": "[1]", "result": 15, "unit": "%"}, {"measurement": "inhibition", "setting": "[2]", "result": 25, "unit": "%"}, {"measurement": "inhibition", "setting": "[3]", "result": 39, "unit": "%"}, {"measurement": "inhibition at 13800 µM", "setting": "[4]", "result": 34, "unit": "%"}, {"measurement": "Fungal adhesion relative to control", "setting": "[5]", "result": 64, "unit": "%"}]}
{"smiles": "O=c1c(NCc2cn([C@@H]3O[C@H](CO)[C@H](O)[C@H](O)[C@H]3O)nn2)c(NCc2cn([C@@H]3O[C@H](CO)[C@H](O)[C@H](O)[C@H]3O)nn2)c1=O", "values": [{"measurement": "inhibition at 13800 µM", "setting": "[1]", "result": 12, "unit": "%"}, {"measurement": "inhibition at 13800 µM", "setting": "[4]", "result": 27, "unit": "%"}, {"measurement": "Fungal adhesion relative to control", "setting": "[5]", "result": 83, "unit": "%"}, {"measurement": "Activity", "setting": "[6]", "result": "Non-Toxic"}]}
{"smiles": "O=C(NCc1cn([C@@H]2O[C@H](CO)[C@H](O)[C@H](O)[C@H]2O)nn1)c1ccc(C(=O)NCc2cn([C@@H]3O[C@H](CO)[C@H](O)[C@H](O)[C@H]3O)nn2)cc1", "values": [{"measurement": "inhibition at 13800 µM", "setting": "[4]", "result": 33.5, "unit": "%"}, {"measurement": "inhibition (INH)", "setting": "[7]", "result": "<=61%"}, {"measurement": "inhibition", "setting": "[8]", "result": 63, "unit": "%"}, {"measurement": "Fungal adhesion relative to control", "setting": "[5]", "result": 38, "unit": "%"}, {"measurement": "inhibition", "setting": "[9]", "result": 48, "unit": "%"}, {"measurement": "Activity", "setting": "[10]", "result": 74, "unit": "%"}, {"measurement": "Activity", "setting": "[11]", "result": 56, "unit": "%"}, {"measurement": "Activity", "setting": "[6]", "result": "Non-Toxic"}]}
{"smiles": "CCC(=O)Nc1cc(C(=O)NCc2cn([C@@H]3O[C@H](CO)[C@H](O)[C@H](O)[C@H]3O)nn2)cc(C(=O)NCc2cn([C@@H]3O[C@H](CO)[C@H](O)[C@H](O)[C@H]3O)nn2)c1", "values": [{"measurement": "inhibition at 13800 µM", "setting": "[1]", "result": 22, "unit": "%"}, {"measurement": "inhibition", "setting": "[2]", "result": 31, "unit": "%"}, {"measurement": "inhibition", "setting": "[3]", "result": 42, "unit": "%"}, {"measurement": "inhibition at 13800 µM", "setting": "[4]", "result": 42, "unit": "%"}, {"measurement": "inhibition", "setting": "[8]", "result": 56, "unit": "%"}, {"measurement": "Fungal adhesion relative to control", "setting": "[5]", "result": 59, "unit": "%"}, {"measurement": "inhibition", "setting": "[9]", "result": 36, "unit": "%"}, {"measurement": "Activity", "setting": "[10]", "result": 74, "unit": "%"}, {"measurement": "Activity", "setting": "[11]", "result": 65, "unit": "%"}, {"measurement": "Activity", "setting": "[6]", "result": "Non-Toxic"}]}
{"smiles": "O=C1[C@@H]2[C@H](C(=O)N1Cc1cn([C@@H]3O[C@H](CO)[C@H](O)[C@H](O)[C@H]3O)nn1)[C@@H]1C=C[C@H]2C1", "values": [{"measurement": "inhibition", "setting": "[2]", "result": 7, "unit": "%"}, {"measurement": "inhibition", "setting": "[3]", "result": 23, "unit": "%"}, {"measurement": "inhibition at 13800 µM", "setting": "[4]", "result": 43, "unit": "%"}, {"measurement": "Fungal adhesion relative to control", "setting": "[5]", "result": 83, "unit": "%"}]}
{"smiles": "O=C(NCc1cn([C@@H]2O[C@H](CO)[C@H](O)[C@H](O)[C@H]2O)nn1)[C@H]1[C@H](C(=O)NCc2cn([C@@H]3O[C@H](CO)[C@H](O)[C@H](O)[C@H]3O)nn2)[C@H]2C=C[C@@H]1C2", "values": [{"measurement": "inhibition", "setting": "[2]", "result": 7, "unit": "%"}, {"measurement": "inhibition", "setting": "[3]", "result": 23, "unit": "%"}, {"measurement": "inhibition at 13800 µM", "setting": "[4]", "result": 46, "unit": "%"}, {"measurement": "Fungal adhesion relative to control", "setting": "[5]", "result": 62, "unit": "%"}]}
{"smiles": "O=C(NCc1cn([C@@H]2O[C@H](CO)[C@H](O)[C@H](O)[C@H]2O)nn1)[C@@H]1[C@H](C(=O)NCc2cn([C@@H]3O[C@H](CO)[C@H](O)[C@H](O)[C@H]3O)nn2)[C@@H]2C=C[C@H]1C2", "values": [{"measurement": "inhibition", "setting": "[2]", "result": 34, "unit": "%"}, {"measurement": "inhibition", "setting": "[3]", "result": 45, "unit": "%"}, {"measurement": "inhibition at 13800 µM", "setting": "[4]", "result": 65, "unit": "%"}, {"measurement": "Fungal adhesion relative to control", "setting": "[5]", "result": 61, "unit": "%"}, {"measurement": "Activity", "setting": "[6]", "result": "Non-Toxic"}]}
